Most compounds without a hit are left out; they make up all but 3.1% or so of the library.
OX1R antag-1 = blocks the human orexin 1 receptor. O43613. OX1R-expressing cells, FRET antagonist read-out. inhibition, % at 6.6 µM. 330,000 tested, 1.8% active. AID 485270; in the data active = inhibition mostly above about 38%, no sharp cut-off; inactive = mostly below about 40%;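 also: 0% = agonist challenge alone and 100% = reference antagonist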
Target sequence (O43613 whole entry, looked up): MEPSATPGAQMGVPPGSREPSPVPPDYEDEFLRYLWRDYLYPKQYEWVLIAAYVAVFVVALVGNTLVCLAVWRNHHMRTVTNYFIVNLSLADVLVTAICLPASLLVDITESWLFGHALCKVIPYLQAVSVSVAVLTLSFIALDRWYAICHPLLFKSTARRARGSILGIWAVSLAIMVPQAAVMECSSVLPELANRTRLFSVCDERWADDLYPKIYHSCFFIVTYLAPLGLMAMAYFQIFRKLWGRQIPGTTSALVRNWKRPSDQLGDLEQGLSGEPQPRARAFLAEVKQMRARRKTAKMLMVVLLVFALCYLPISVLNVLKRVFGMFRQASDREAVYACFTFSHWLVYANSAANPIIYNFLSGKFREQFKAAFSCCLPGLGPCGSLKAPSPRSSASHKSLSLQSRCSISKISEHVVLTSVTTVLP
CHO parental Ca = signal in parental CHO cells, OX1R antagonist counter-screen. 330,000 tested, 0.63% active. parental CHO-K1, ATP-induced calcium, Fluo-8 fluorescence. inhibition, % at 5.6 µM;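 active = inhibition above that plate's mean sample inhibition plus 3 SD, cut at about 26% in these data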;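 also: 0% = ATP-challenged DMSO wells and 100% = DMSO wells without ATP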
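Test system: parental CHO cells; detection: calcium-sensitive Fluo-8 fluorescence; evaluation: percent inhibition of calcium signal; also added: ATP as calcium-mobilizing challenge; repeats: one well per compound; control set: ATP-challenged DMSO wells low, unchallenged DMSO wells high; compound: single nominal dose of 5.6 µM per compound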
GalR3 antag = antagonists of human GalR3; HEK293 GalR3-CNG cAMP membrane potential fluorescence; galR3 body fused to GalR1 C-terminus; 360,000 tested, 0.44% active; inhibition, % at 3 µM; O60755; AID 651719;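 active = inhibition above the screen-wide average plus 3 SD, cut at about 13% in these data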;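 also: forskolin and galanin both at EC90 stimulate the cells; cAMP rise reported by CNG channel membrane potential dye signal; 0% = forskolin plus galanin with DMSO and 100% = forskolin alone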
OX1R antag-2 = antagonists of human orexin 1 receptor. O43613. CHO/OX1R cells, Fluo-8 calcium fluorescence, orexin A. inhibition, % at 5 µM. 330,000 tested, 0.43% active;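 active = inhibition above its plate's threshold, mean inhibition of all tested compounds on the plate plus 3 SD, cut at about 37% in these data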;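 also: 0% = orexin A challenge wells and 100% = SB-334867-A antagonist wells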
GPR7 antag = human neuropeptides B/W receptor 1 antagonism | GPR7-expressing cells, fluorescence antagonist assay | 290,000 tested, 1.1% active | P48145 | inhibition, % at 4.4 µM; in the data active = inhibition above about 16%, passing the limit was not always enough;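 also: cells stimulated with the agonist NPW; 0% = agonist with vehicle and 100% = vehicle without agonist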
OX1R Ca confirm = OX1R (human) antagonism, confirmed. AID 492963. CHO/OX1R cells, orexin A calcium Fluo-8 fluorescence. inhibition, % at 5 µM. 1,100 tested, 38% active. shares compounds with OX1R antag-2; in the data active = inhibition above about 29%;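 also: 0% = agonist challenge alone and 100% = reference antagonist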
CHO Ca triplic = signal in parental CHO cells, OX1R antagonist counter-screen | shares compounds with OX1R antag-2 | parental CHO-K1, ATP-induced calcium, Fluo-8 fluorescence | inhibition, % at 5.6 µM | 1,100 tested, 9.3% active | AID 492965;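 active = inhibition above a per-plate limit, the mean inhibition of that plate's test compounds plus 3 SD, cut at about 25% in these data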;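 also: 0% = ATP challenge with DMSO and 100% = DMSO without ATP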
OX1R HTRF conf = confirmation of human orexin 1 receptor antagonists, HTRF format | shares compounds with OX1R antag-1 | OX1R-expressing cells, HTRF antagonist assay | inhibition, % at 6.6 µM | 1,800 tested, 49% active | AID 492964; in the data active = inhibition above about 55%;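 also: CHO cells expressing OX1R stimulated with orexin A at about EC80; 0% = agonist challenge alone and 100% = reference antagonist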
CHO-K1 HTRF cnt = counter-screen: parental CHO-K1 HTRF response | AID 493232 | 1,800 tested, 48% active | inhibition, % at 6.6 µM | shares compounds with OX1R antag-1 | parental CHO-K1 cells, HTRF counterscreen; in the data active = inhibition above about 17%;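 also: 0% = agonist challenge with vehicle and 100% = vehicle alone without agonist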
* marks the source's active call; other numbers are inactive results; . = not tested or not shown.

SMILES	OX1R antag-1	CHO parental Ca	GalR3 antag	OX1R antag-2	GPR7 antag	OX1R Ca confirm	CHO Ca triplic	OX1R HTRF conf	CHO-K1 HTRF cnt
CC(=O)C1=C(C)NC(=S)NC1c1ccccc1 (configuration not stated)	.	.	4	.	.	.	.	.	.
Cc1nc2ccc([N+](=O)[O-])cc2c(=O)n1Cc1cccc(F)c1	2	-15	-8	-3	18	.	.	.	.
Cc1cccc(NC(=O)NNC(=O)c2cc(-c3ccccc3Cl)nc3ccccc23)c1	83*	-18	.	44*	-13	38*	6	92*	4
CCc1cccc(NC(=O)C2CCCN2S(=O)(=O)c2cccc3cccnc23)c1 (configuration not stated)	89*	-30	-3	87*	7	50*	-9	85*	5
COc1ccccc1N(CC(=O)NCCSCc1cccc(C)c1)S(=O)(=O)c1ccccc1	70*	3	-2	32	-4	41*	-15	78*	-2
CCOC(=O)N1CCN(C(=O)CSc2ccc(-c3ccccc3)nn2)CC1	92*	-10	-3	26	-20	27	3	82*	-2
Cc1ncsc1CCOC(=O)c1ccc(N2CCOCC2)c([N+](=O)[O-])c1	53	18	-2	34	-15	13	21	.	.
CCNC(=O)c1cc2c(c(-c3cccc(-c4ccccc4F)c3)n1)[C@H](CCO)N(C(=O)CC)C2	.	.	-5	.	.	.	.	.	.
Nc1[nH]c(C(=O)c2ccccc2)c(-c2cccc3ccccc23)c1C(=O)c1cccs1	.	.	-7	.	.	.	.	.	.
CC(=O)Nc1ccccc1-c1cccc2nccn12	.	.	-1	.	.	.	.	.	.
COc1ccccc1Oc1ccc2c(c1)C(=O)N(c1cccc(O)c1)C2=O	3	-7	-2	8	1	.	.	.	.
COc1ccc(OC)c(NC(=O)c2cc3ccccc3o2)c1	85*	-7	-5	41*	1	0	-7	52	12
COc1ccc(C(=O)N2CCCCC2c2cc(C(=O)Nc3cccc(C#N)c3)no2)cc1 (configuration not stated)	.	.	-6	.	.	.	.	.	.
O=S(CC(O)c1ccccc1)c1ccccc1 (configuration not stated)	.	.	-7	.	.	.	.	.	.
Cc1ccc(/C=N/NC(=O)c2nnn(-c3nonc3N)c2CN(C)c2ccccc2)s1	79*	-14	-5	49	-2	26	-2	86*	3
COc1ccccc1OCC(=O)c1[nH]c(C)c(C(C)=O)c1C	82*	10	-6	33	7	30*	26*	25	27*
CO[C@@H]1[C@H](O)CC[C@]2(O)CN(c3ccc(F)cc3)[C@](C)([C@H](O)CC=C(C)C)[C@@H]12	.	.	-5	.	.	.	.	.	.
CC1(C)CC(=O)C(=Cc2cn(-c3ccccc3)nc2-c2ccccc2)C(=O)C1	8	-10	-5	-4	.	.	.	.	.
Cc1ccc([C@H]2N[C@]3(CCCN(Cc4cccn4C)C3=O)[C@H]3C(=O)N(C)C(=O)[C@@H]23)cc1	.	.	1	.	.	.	.	.	.
COc1cc(CNC2CCCC2)cc(Cl)c1OCc1ccccc1Cl	13	2	.	6	9	.	.	.	.
COc1ccc(/C=C/c2nc(N)nc(-c3ccccc3O)n2)cc1OC	87*	-2	-5	63*	-13	70*	-7	92*	6
CCCN(CC(=O)Nc1ccccc1OC)C(=O)CSc1ccc(Br)cc1C	58*	-24	0	54*	.	22	-11	73*	4
COc1cc(CCN(C(=O)c2cc3ccccc3[nH]2)C(C)c2nc3ccccc3[nH]2)cc(OC)c1 (configuration not stated)	.	.	-7	.	.	.	.	.	.

Assay outcomes from PubChem.
